Experimental data taken from ChEMBL document CHEMBL4354843, “Structure-Based Design of a Potent and Selective Covalent Inhibitor for SRC Kinase That Targets a P-Loop Cysteine” (J Med Chem, 2020).
Calls of active or inactive are those of the source. No cut-off for these calls is given here.

Tests used:
[1] = biological target: Dual specificity mitogen-activated protein kinase kinase; MEK1/2 (Homo sapiens) (UniProt P36507+Q02750); experiment: Inhibition of MEK1/2 in human HCC827 cells assessed as blocking of MEK1/2 pulldown at 1 uM in presence of TL13-68 incubated for 2 hrs by Western blot analysis; assay type: cell-based
Outline: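 H1975 or HCC827 cells treated with 1 μM compound or DMSO for 2 h, rinsed twice in cold PBS, and lysed in M-PER with protease/phosphatase inhibitors. Lysate rocked overnight at 4 °C with 1 μM TL13-68, then streptavidin pulldown with five cold washes. Bound kinases detected by Western blot. Two independent experiments.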

[2] = biological target: RAC-alpha serine/threonine-protein kinase (Homo sapiens) (UniProt P31749); experiment: Binding affinity to wild-type human partial length AKT1 expressed in bacterial expression system assessed as residual binding level at 1 uM by Kinomescan method relative to control
[3] = tested on: ALK tyrosine kinase receptor (Homo sapiens), Q9UM73 [C1156Y]; experiment: Binding affinity to wild-type human partial length ALK C1156Y mutant (I1088 to E1409 residues) expressed in mammalian expression system assessed as residual binding level at 1 uM by Kinomescan method relative to control
[4] = biological target: Bone morphogenetic protein receptor type-1A (Homo sapiens) (UniProt P36894); experiment: Binding affinity to wild-type human partial length BMPR1A (Q214 to I532 residues) expressed in bacterial expression system assessed as residual binding level at 1 uM by Kinomescan method relative to control
Bone morphogenetic protein receptor type-1A (Homo sapiens), sequence (P36894 whole entry, the tested form may be a part): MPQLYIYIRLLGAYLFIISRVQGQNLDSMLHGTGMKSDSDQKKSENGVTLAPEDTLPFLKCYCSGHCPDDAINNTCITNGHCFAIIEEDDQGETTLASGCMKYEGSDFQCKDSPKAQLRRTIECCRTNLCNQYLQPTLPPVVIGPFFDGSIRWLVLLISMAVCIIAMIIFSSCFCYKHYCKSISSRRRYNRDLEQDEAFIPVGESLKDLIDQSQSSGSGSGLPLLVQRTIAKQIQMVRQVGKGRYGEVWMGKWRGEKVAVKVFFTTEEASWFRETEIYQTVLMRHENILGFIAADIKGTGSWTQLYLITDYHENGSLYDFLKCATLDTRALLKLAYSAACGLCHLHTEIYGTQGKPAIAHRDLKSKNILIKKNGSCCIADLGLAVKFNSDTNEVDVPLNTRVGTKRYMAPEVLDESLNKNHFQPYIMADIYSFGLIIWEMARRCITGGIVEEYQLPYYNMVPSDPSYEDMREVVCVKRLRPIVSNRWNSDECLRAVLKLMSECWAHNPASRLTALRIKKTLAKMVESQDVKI

[5] = tested on: Serine/threonine-protein kinase B-raf (Homo sapiens), P15056 [V600E]; experiment: Binding affinity to human partial length BRAF V600E mutant (S429 to E741 residues) expressed in mammalian expression system assessed as residual binding level at 1 uM by Kinomescan method relative to control
Outline: (§1)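 KinomeScan active site-directed competition binding panel (468 kinases), compound tested at 1 μM. Result expressed as remaining kinase signal versus DMSO control (percent of control).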

[6] = biological target: Protein-tyrosine kinase 6 (Homo sapiens) (UniProt Q13882); experiment: Binding affinity to wild-type human partial length BRK (L166 to T451 residues) expressed in bacterial expression system assessed as residual binding level at 1 uM by Kinomescan method relative to control
Protein-tyrosine kinase 6 (Homo sapiens), sequence (Q13882 whole entry, looked up, the tested form may be a part): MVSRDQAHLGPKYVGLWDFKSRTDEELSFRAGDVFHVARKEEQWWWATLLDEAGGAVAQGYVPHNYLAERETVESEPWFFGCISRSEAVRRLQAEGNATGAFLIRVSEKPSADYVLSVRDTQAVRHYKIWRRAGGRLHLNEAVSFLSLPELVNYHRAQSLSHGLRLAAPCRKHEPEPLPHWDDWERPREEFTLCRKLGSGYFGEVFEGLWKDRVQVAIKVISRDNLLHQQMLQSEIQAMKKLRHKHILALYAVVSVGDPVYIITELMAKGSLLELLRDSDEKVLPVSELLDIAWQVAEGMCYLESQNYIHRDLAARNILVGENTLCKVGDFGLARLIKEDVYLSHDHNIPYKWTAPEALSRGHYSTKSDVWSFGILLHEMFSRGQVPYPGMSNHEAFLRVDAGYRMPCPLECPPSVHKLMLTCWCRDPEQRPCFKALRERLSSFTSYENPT

[7] = biological target: Myotonin-protein kinase (Homo sapiens) (UniProt Q09013); experiment: Binding affinity to wild-type human partial length DMPK (V47 to V415 residues) expressed in bacterial expression system assessed as residual binding level at 1 uM by Kinomescan method relative to control
[8] = biological target: Ephrin type-A receptor 1 (Homo sapiens) (UniProt P21709); experiment: Binding affinity to wild-type human partial length EPHA1 (V588 to I913 residues) expressed in bacterial expression system assessed as residual binding level at 1 uM by Kinomescan method relative to control
[9] = biological target: Fibroblast growth factor receptor 4 (Homo sapiens) (UniProt P22455); experiment: Binding affinity to wild-type human partial length FGFR4 (G402 to E713 residues) expressed in bacterial expression system assessed as residual binding level at 1 uM by Kinomescan method relative to control
[10] = tested on: Receptor-type tyrosine-protein kinase FLT3 (Homo sapiens), P36888 [K663Q]; experiment: Binding affinity to human partial length FLT3 K663Q mutant (V592 to Y969 residues) expressed in bacterial expression system assessed as residual binding level at 1 uM by Kinomescan method relative to control; outline: as §1
[11] = biological target: Interleukin-1 receptor-associated kinase 1 (Homo sapiens) (UniProt P51617); experiment: Binding affinity to wild-type human partial length IRAK1 (R194 to S712 residues) expressed in mammalian expression system assessed as residual binding level at 1 uM by Kinomescan method relative to control
[12] = tested on: Mast/stem cell growth factor receptor Kit (Homo sapiens), P10721 [UNDEFINED MUTATION]; experiment: Binding affinity to human partial length KIT V559D/V654 double mutant (Y545 to D952 residues) expressed in bacterial expression system assessed as residual binding level at 1 uM by Kinomescan method relative to control; outline: as §1
Mast/stem cell growth factor receptor Kit (Homo sapiens), P10721 [UNDEFINED MUTATION], sequence (P10721 whole entry, looked up, stated change not applied, the tested form may be a part): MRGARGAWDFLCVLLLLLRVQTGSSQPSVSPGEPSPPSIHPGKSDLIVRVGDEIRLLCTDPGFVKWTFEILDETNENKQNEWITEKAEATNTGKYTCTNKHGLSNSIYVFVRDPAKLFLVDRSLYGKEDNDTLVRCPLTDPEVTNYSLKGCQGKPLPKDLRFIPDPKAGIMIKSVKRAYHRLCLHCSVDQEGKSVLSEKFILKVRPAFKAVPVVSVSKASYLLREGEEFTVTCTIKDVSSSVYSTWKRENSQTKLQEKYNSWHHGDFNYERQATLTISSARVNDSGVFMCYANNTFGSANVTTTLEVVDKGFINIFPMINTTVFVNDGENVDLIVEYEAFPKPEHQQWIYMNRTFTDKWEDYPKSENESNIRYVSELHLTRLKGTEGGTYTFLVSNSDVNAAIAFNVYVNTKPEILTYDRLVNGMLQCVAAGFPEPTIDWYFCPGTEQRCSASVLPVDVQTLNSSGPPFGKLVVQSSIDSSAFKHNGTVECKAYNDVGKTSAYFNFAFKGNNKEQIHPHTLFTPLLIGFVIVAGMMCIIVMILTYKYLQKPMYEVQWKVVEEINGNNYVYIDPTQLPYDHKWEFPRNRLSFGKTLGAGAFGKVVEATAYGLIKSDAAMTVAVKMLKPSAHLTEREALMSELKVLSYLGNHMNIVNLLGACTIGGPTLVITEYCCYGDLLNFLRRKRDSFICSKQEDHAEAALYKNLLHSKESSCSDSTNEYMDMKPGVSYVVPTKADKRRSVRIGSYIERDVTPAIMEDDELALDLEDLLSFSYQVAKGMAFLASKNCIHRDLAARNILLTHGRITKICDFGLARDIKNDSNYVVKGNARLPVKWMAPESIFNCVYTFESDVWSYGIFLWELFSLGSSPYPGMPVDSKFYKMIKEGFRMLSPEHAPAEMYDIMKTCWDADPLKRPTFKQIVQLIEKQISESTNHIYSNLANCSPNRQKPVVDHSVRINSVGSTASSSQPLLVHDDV

[13] = biological target: Mast/stem cell growth factor receptor Kit (Homo sapiens) (UniProt P10721); experiment: Binding affinity to wild-type human partial length autoinhibited KIT (Y545 to D952 residues) expressed in mammalian expression system assessed as residual binding level at 1 uM by Kinomescan method relative to control
Mast/stem cell growth factor receptor Kit (Homo sapiens), sequence (P10721 whole entry, the tested form may be a part): as the sequence (P10721 whole entry, looked up, stated change not applied, the tested form may be a part) above

[14] = biological target: Serine/threonine-protein kinase 10 (Homo sapiens) (UniProt O94804); experiment: Binding affinity to wild-type human partial length LOK (E16 to V314 residues) expressed in bacterial expression system assessed as residual binding level at 1 uM by Kinomescan method relative to control
Serine/threonine-protein kinase 10 (Homo sapiens), sequence (O94804 whole entry, looked up, the tested form may be a part): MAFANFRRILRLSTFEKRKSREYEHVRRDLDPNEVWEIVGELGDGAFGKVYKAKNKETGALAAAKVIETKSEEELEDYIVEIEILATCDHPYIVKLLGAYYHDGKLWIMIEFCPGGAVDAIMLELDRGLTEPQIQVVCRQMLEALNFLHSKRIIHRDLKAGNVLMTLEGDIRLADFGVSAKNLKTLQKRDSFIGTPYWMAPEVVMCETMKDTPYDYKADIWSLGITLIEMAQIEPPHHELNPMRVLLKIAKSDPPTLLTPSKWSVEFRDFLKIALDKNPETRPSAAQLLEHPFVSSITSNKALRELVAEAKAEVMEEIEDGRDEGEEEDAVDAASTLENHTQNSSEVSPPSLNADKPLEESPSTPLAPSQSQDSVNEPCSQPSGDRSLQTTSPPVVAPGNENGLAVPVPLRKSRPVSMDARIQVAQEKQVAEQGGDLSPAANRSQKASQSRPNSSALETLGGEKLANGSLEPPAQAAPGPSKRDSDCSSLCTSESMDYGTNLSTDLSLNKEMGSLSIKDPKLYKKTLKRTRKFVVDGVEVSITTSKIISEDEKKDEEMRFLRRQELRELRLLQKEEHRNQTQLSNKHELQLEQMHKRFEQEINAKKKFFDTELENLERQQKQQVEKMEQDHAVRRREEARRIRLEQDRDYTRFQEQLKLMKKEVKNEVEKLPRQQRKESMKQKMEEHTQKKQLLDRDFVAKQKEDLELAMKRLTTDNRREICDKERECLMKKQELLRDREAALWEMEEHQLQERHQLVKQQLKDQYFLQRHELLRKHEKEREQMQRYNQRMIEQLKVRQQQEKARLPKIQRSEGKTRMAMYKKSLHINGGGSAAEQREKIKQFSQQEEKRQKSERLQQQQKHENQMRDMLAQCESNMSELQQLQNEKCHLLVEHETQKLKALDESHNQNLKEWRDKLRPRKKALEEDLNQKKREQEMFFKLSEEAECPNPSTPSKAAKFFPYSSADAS
Outline: (§2)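 Active-site-directed competition binding panel of 468 kinases (KinomeScan), compound at 1 μM. The read-out is kinase remaining bound, given as a percentage of the DMSO control. […]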

[15] = biological target: Serine/threonine-protein kinase 38 (Homo sapiens) (UniProt Q15208); experiment: Binding affinity to wild-type human partial length NDR1 (N33 to E449 residues) expressed in mammalian expression system assessed as residual binding level at 1 uM by Kinomescan method relative to control; outline: as §2
[16] = biological target: Phosphorylase b kinase gamma catalytic chain, skeletal muscle/heart isoform (Homo sapiens) (UniProt Q16816); experiment: Binding affinity to wild-type human full length PHKG1 (M1 to Y387 residues) expressed in bacterial expression system assessed as residual binding level at 1 uM by Kinomescan method relative to control
Outline: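 Active-site-directed competition binding panel (KinomeScan) covering 468 kinases. Test agent was screened at 1 μM. The read-out is the remaining kinase signal expressed relative to a DMSO control. Scores above 35%, taken as weak binding, were not reported.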

[17] = biological target: Serine/threonine-protein kinase PLK2 (Homo sapiens) (UniProt Q9NYY3); experiment: Binding affinity to wild-type human partial length PLK2 (H58 to F354 residues) expressed in mammalian expression system assessed as residual binding level at 1 uM by Kinomescan method relative to control
[18] = biological target: cGMP-dependent protein kinase 2 (Homo sapiens) (UniProt Q13237); experiment: Binding affinity to wild-type human partial length PRKG2 (S422 to F762 residues) expressed in mammalian expression system assessed as residual binding level at 1 uM by Kinomescan method relative to control
[19] = biological target: Serine/threonine-protein kinase PRP4 homolog (Homo sapiens) (UniProt Q13523); experiment: Binding affinity to wild-type human partial length PRP4 (D657 to I1007 residues) expressed in bacterial expression system assessed as residual binding level at 1 uM by Kinomescan method relative to control; outline: as §2
Serine/threonine-protein kinase PRP4 homolog (Homo sapiens), sequence (Q13523 whole entry, the tested form may be a part): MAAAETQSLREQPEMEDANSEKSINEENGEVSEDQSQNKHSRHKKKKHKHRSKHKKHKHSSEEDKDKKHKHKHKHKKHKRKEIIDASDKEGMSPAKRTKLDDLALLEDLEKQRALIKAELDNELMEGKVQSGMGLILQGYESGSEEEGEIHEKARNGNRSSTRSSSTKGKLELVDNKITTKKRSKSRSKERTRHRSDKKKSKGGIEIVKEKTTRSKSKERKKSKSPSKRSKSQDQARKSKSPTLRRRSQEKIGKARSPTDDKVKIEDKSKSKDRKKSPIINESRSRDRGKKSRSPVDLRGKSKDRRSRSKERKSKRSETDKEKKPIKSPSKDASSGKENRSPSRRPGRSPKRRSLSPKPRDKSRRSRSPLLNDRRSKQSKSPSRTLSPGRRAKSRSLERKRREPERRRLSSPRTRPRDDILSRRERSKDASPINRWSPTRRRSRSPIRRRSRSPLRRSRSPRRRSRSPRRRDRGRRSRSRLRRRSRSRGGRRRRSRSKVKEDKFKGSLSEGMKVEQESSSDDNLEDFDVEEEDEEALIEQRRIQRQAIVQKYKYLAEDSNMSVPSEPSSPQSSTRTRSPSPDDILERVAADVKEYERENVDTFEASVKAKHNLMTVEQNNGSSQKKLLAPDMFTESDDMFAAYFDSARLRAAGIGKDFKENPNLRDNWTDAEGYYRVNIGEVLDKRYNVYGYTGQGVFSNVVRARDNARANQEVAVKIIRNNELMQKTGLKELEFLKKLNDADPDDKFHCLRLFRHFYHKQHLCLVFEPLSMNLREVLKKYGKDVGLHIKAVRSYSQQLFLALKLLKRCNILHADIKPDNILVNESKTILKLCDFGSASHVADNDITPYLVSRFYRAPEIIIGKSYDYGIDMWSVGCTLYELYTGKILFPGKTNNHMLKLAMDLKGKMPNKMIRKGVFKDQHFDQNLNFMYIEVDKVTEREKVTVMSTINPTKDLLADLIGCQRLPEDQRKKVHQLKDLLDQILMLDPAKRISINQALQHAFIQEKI

[20] = biological target: Serine/threonine-protein kinase TAO1 (Homo sapiens) (UniProt Q7L7X3); experiment: Binding affinity to wild-type human partial length TAOK1 (M1 to A320 residues) expressed in mammalian expression system assessed as residual binding level at 1 uM by Kinomescan method relative to control
[21] = biological target: Dual specificity testis-specific protein kinase 1 (Homo sapiens) (UniProt Q15569); experiment: Binding affinity to wild-type human full length TESK1 (R37 to S626 residues) expressed in bacterial expression system assessed as residual binding level at 1 uM by Kinomescan method relative to control

C=CC(=O)Nc1ccccc1Nc1nc(Nc2ccc(N3CCN(C)CC3)cc2)ncc1C(=O)Nc1c(C)cccc1Cl
inhibition [1]: inactive | Activity [2]: 89% | Activity [3]: 99% | Activity [4]: 100% | Activity [5]: 100% | Activity [6]: 100% | Activity [7]: 100% | Activity [8]: 100% | Activity [9]: 100% | Activity [10]: 100% | Activity [11]: 100% | Activity [12]: 100% | Activity [13]: 92% | Activity [14]: 96% | Activity [15]: 90% | Activity [16]: 100% | Activity [17]: 100% | Activity [18]: 100% | Activity [19]: 81% | Activity [20]: 100% | Activity [21]: 100%
